# Results from paper PMC3288656 (Biochemical pharmacology, 2012).
# “And” between values parts separate entries of the source, which are not always exact repeats. Identical values can stand only once. Marks after values point to notes of the source that are not given here.
# Legend:
# CB1Rs [1] = molecular target: T1, CB1Rs (Mus musculus, UniProt P47746); assay: [35S]GTPγS binding assay; assay type: biochemical; details: for intrinsic activity at CB1Rs: conclusion from [35S]GTPγS binding data; for [35S]GTPγS Binding Emax: concentration-effect curves, mouse brain homogenates, n=3–4
# T1 sequence (P47746 whole entry): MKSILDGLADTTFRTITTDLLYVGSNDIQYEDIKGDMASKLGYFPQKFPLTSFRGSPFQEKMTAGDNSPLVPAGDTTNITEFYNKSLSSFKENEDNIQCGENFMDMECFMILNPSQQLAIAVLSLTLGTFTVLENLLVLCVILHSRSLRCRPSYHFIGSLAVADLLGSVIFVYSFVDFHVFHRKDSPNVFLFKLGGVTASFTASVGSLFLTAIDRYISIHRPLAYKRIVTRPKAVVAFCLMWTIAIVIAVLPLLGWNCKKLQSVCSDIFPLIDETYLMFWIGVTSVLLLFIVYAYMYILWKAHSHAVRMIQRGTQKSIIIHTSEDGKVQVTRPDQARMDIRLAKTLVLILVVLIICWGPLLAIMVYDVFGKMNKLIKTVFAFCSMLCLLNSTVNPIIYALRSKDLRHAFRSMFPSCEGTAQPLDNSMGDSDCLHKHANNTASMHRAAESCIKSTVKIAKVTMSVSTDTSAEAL
# CB1Rs [2] = molecular target: T1, CB1Rs; assay: Competition receptor binding with [3H]CP-55,940 in mouse brain homogenates
# [3] = tested on: core body temperature (hypothermia); assay: Cannabinoid tetrad: core body temperature by biotelemetry; assay type: in vivo, NIH Swiss mice; details: for minimum core body temperature recorded / time to maximal core body temperature reduction (Tmax): 10 mg/kg, i.p.
# locomotor activity = assay: Cannabinoid tetrad: locomotor activity by biotelemetry; assay type: in vivo, NIH Swiss mice; details: for locomotor activity: mice
# Outline: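 Abdominal biotelemetry probes were implanted in male NIH Swiss mice under ketamine 100 mg/kg plus xylazine 10 mg/kg i.p., with at least 7 days recovery. Mice were housed singly, acclimated at least 2 h, and gave at least 1 h of baseline. They were then dosed i.p. in 1:1:18 ethanol:emulphor:saline (10 mL/kg) and moved to a fresh-bedding cage. Activity was logged every 5 min for at least 10 h. Groups of 5 or 6.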
# catalepsy = assay: Cannabinoid tetrad: catalepsy, horizontal bar test; assay type: in vivo, NIH Swiss mice
# Outline: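 Catalepsy was measured as time on a horizontal bar in male NIH Swiss mice (groups of 5 or 6, drug-naïve). Dosing was i.p. in 1:1:18 ethanol:emulphor:saline (10 mL/kg). The steel bar was 0.5 cm in diameter and sat 4.0 cm above a platform. Forelimbs went on the bar and hindlimbs on the platform in a rearing posture. Timing ran until both paws left the bar, maximum 30 s. Single trial per time point at 0, 10, 30 and 60 min.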
# analgesia (tail flick) = assay: Cannabinoid tetrad: analgesia, tail-flick latency; assay type: in vivo, NIH Swiss mice
# Outline: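 Male NIH Swiss mice (~25–30 g, drug-naïve, groups of 5 or 6) received i.p. test compound in ethanol:emulphor:saline 1:1:18 at 10 mL/kg. Radiant-heat tail flick used sensitivity 150 and light intensity 369, calibrated so untreated mice respond in 2–4 s, with a 10 s cutoff. The photobeam break stopped the timer. One trial per mouse at 0, 10, 30 and 60 min post-dose.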
# [4] = drug 1 μM co-incubated with CB1R antagonist O-2050 1 μM
# [5] = drug 10 μM (receptor-saturating)
# [6] = 10 mg/kg, i.p., relative to vehicle
# [7] = M4 10 mg/kg i.p. + JWH-018 3 mg/kg i.p. vs JWH-018 alone
# [8] = JWH-018 3 mg/kg i.p. alone, mice
smiles,measurement,setting,value
CCCCn1cc(C(=O)c2cccc3ccccc23)c2ccc(O)cc21 [M3],intrinsic activity at CB1Rs,CB1Rs [1],partial agonist activity
same,[35S]GTPγS Binding,CB1Rs [1]; drug 1 μM,0.04 ± 0.00 pmol/mg
same,[35S]GTPγS Binding + O-2050 (1 μM),CB1Rs [1]; [4],0.02 ± 0.01 pmol/mg
same,[35S]GTPγS Binding,CB1Rs [1]; [5],"0.11 ± 0.02 pmole/mg and 0.11 ± 0.02 ^a, ^b pmole/mg"
same,Ki,"CB1Rs [2]; read-out: CB1R affinity (Ki), displacement of [3H]CP-55,940, mouse brain homogenates, n=4",1280 ± 470 nM
"CCCCn1cc(C(=O)c2cccc3ccccc23)c2ccccc21 [JWH-073, (1-butyl-1H-indole-3-yl)-1-naphthalenyl-methanone, reference compound]",[35S]GTPγS Binding Emax,CB1Rs [1],0.27 ± 0.01 ^a pmole/mg
same,intrinsic activity at CB1Rs,CB1Rs [1],full CB1R agonists
same,[35S]GTPγS Binding,CB1Rs [1]; drug 1 μM,0.27 ± 0.04 pmol/mg
same,[35S]GTPγS Binding + O-2050 (1 μM),CB1Rs [1]; [4],0.07 ± 0.02 pmol/mg
same,[35S]GTPγS Binding,CB1Rs [1]; [5],0.28 ± 0.03 pmole/mg and 0.28 ± 0.03 ^c pmole/mg
same,minimum core body temperature recorded,[3]; mice,29.74 ± 1.44 °C
same,time to maximal core body temperature reduction (Tmax),[3]; mice,54.17 ± 5.23 min
same,locomotor activity,locomotor activity; [6],locomotor suppression
"O=C(c1cccc2ccccc12)c1cn(CCCCO)c2ccccc12 [M5, 1-(4-hydroxybutyl-1H-indole-3-yl)(naphthalen-1-yl)-methanone]",intrinsic activity at CB1Rs,CB1Rs [1],partial agonist activity
same,[35S]GTPγS Binding,CB1Rs [1]; drug 1 μM,0.12 ± 0.00 pmol/mg
same,[35S]GTPγS Binding + O-2050 (1 μM),CB1Rs [1]; [4],0.05 ± 0.01 pmol/mg
same,[35S]GTPγS Binding,CB1Rs [1]; [5],0.16 ± 0.02 pmole/mg and 0.16 ± 0.02 ^a pmole/mg
CCCCn1cc(C(=O)c2cccc3ccccc23)c2cccc(O)c21 [M4],antagonism of JWH-018-induced catalepsy,catalepsy; [7],no difference
same,antagonism of CB1R agonists and inverse agonists in [35S]GTPγS binding,"CB1Rs [1]; M4 10 μM with 100 nM CP, 1 μM JWH-018, 500 nM JWH-073, 10 μM Rimonabant or AM251",significantly antagonized
same,Schild plot slope,CB1Rs [1]; M4 against JWH-018,0.97
same,effect on basal [35S]GTPγS binding,"CB1Rs [1]; M4 alone, 0.1 nM to 10 μM",neither significantly increased
same,intrinsic activity at CB1Rs,CB1Rs [1],lacks significant intrinsic activity
same,"JWH-018-induced hypothermia, area under the curve 0–500 minutes","[3]; M4 10 mg/kg i.p. + JWH-018 3 mg/kg i.p. vs JWH-018 alone, n=5",significantly attenuated hypothermia
same,change in body temperature,"[3]; M4 10 mg/kg i.p. alone, mice",no significant change in body temperature
same,"core body temperature minimum, JWH-018-induced hypothermia with M4","[3]; M4 10 mg/kg i.p. co-administered with JWH-018 3 mg/kg i.p., mice",33.09 +/− 0.70 °C
same,antagonism of JWH-018-induced analgesia,analgesia (tail flick); [7],no difference
same,antagonism of JWH-018-induced locomotor suppression,locomotor activity; [7],no difference
CCCCn1cc(C(=O)c2cccc3ccccc23)c2c(O)cccc21 [M1],[35S]GTPγS Binding Emax,CB1Rs [1],0.14 ± 0.01 ^b pmole/mg
same,intrinsic activity at CB1Rs,CB1Rs [1],partial agonist activity
same,[35S]GTPγS Binding,CB1Rs [1]; drug 1 μM,0.17 ± 0.01 pmol/mg
same,[35S]GTPγS Binding + O-2050 (1 μM),CB1Rs [1]; [4],0.07 ± 0.01 pmol/mg
same,[35S]GTPγS Binding,CB1Rs [1]; [5],0.14 ± 0.01 pmole/mg and 0.14 ± 0.01 ^a pmole/mg
same,minimum core body temperature recorded,[3]; mice,30.32 ± 0.66 °C
same,time to maximal core body temperature reduction (Tmax),[3]; mice,58.00 ± 4.64 min
same,locomotor activity,locomotor activity; [6],reduction of locomotor activity similar to that observed with administration of JWH-073
"CCCCCCC(C)(C)c1ccc([C@@H]2C[C@H](O)CC[C@H]2CCCO)c(O)c1 [CP-55,940, reference compound]",[35S]GTPγS Binding Emax,CB1Rs [1],0.26 ± 0.01 ^a pmole/mg
same,intrinsic activity at CB1Rs,CB1Rs [1],full CB1R agonists
same,[35S]GTPγS Binding,CB1Rs [1]; drug 100 nM,0.20 ± 0.04 pmol/mg
same,[35S]GTPγS Binding + O-2050 (1 μM),CB1Rs [1]; drug 100 nM co-incubated with CB1R antagonist O-2050 1 μM,0.06 ± 0.03 pmol/mg
same,[35S]GTPγS Binding,CB1Rs [1]; [5],"0.32 ± 0.02 pmole/mg and 0.32 ± 0.02 ^c, pmole/mg"
"CCCCCn1cc(C(=O)c2cccc3ccccc23)c2ccccc21 [JWH-018, reference compound]",catalepsy,catalepsy; [8],catalepsy
same,EC50,"CB1Rs [1]; read-out: EC50 for G-protein activation, JWH-018 alone",8 nM
same,maximal decrease in core body temperature to,[3]; [8],30.28 +/− 0.71 °C
same,analgesia (tail flick assay),analgesia (tail flick); [8],robust analgesia
same,locomotor activity,locomotor activity; JWH-018 3 mg/kg i.p. alone,locomotor suppression
"O=C(O)CCCn1cc(C(=O)c2cccc3ccccc23)c2ccccc21 [M6, 4-(3-(1-naphthoyl)-1H-indole-1-yl)-1-butanoic acid]","displacement of [3H]CP-55,940 specific binding","CB1Rs [2]; concentrations as high as 10 μM, n=3",less than 10%
